How the values were obtained:
Format in all cases: functional
[1] = tested on: ACHN; assay: Growth inhibition of human ACHN cells assessed as cell growth at 10^-4 M after 48 hrs by sulforhodamine B assay; conditions: read-out: Activity
Outline: (§1)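 Five-dose NCI-60 run (0.01, 0.1, 1, 10 and 100 µM, as 10-fold dilutions from a DMSO stock made at 400× the top final level). Cells were grown in RPMI 1640 with 5% FBS and 2 mM glutamine and plated for 24 h. They were then exposed for 48 h at 37 °C and 5% CO2. TCA fixation was followed by SRB staining with A515 read-out. Percent growth was taken relative to time-zero and control plates.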

[2] = Growth inhibition of human NCI-ADR-RES cells assessed as cell growth at 10^-4 M after 48 hrs by sulforhodamine B assay; conditions: read-out: Activity
[3] = tested on: UACC-62; assay: Growth inhibition of human UACC62 cells assessed as cell growth at 10^-4 M after 48 hrs by sulforhodamine B assay; conditions: UACC-62, 48 h, read-out: Activity
[4] = tested on: SNB-19; assay: Growth inhibition of human SNB19 cells assessed as cell growth at 10^-4 M after 48 hrs by sulforhodamine B assay; conditions: SNB-19, 48 h, read-out: Activity
[5] = tested on: SF-295; assay: Growth inhibition of human SF295 cells assessed as cell growth at 10^-4 M after 48 hrs by sulforhodamine B assay; conditions: SF-295, 48 h, read-out: Activity
[6] = tested on: BT-549; assay: Growth inhibition of human BT549 cells assessed as cell growth at 10^-5 M after 48 hrs by sulforhodamine B assay; conditions: BT-549, 48 h, read-out: Activity; outline: as §1
[7] = tested on: UO-31; assay: Growth inhibition of human UO31 cells assessed as cell growth at 10^-5 M after 48 hrs by sulforhodamine B assay; conditions: UO-31, 48 h, read-out: Activity
[8] = tested on: TK-10; assay: Growth inhibition of human TK10 cells assessed as cell growth at 10^-5 M after 48 hrs by sulforhodamine B assay; conditions: TK-10, 48 h, read-out: Activity
[9] = tested on: RXF 393; assay: Growth inhibition of human RXF393 cells assessed as cell growth at 10^-5 M after 48 hrs by sulforhodamine B assay; conditions: RXF 393, 48 h, read-out: Activity
[10] = tested on: UACC-62; assay: Growth inhibition of human UACC62 cells assessed as cell growth at 10^-5 M after 48 hrs by sulforhodamine B assay; conditions: UACC-62, 48 h, read-out: Activity
[11] = tested on: SNB-75; assay: Growth inhibition of human SNB75 cells assessed as cell growth at 10^-5 M after 48 hrs by sulforhodamine B assay; conditions: SNB-75, 48 h, read-out: Activity
[12] = tested on: HCT-15; assay: Growth inhibition of human HCT15 cells assessed as cell growth at 10^-5 M after 48 hrs by sulforhodamine B assay; conditions: HCT-15, 48 h, read-out: Activity
Outline: (§2)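 Five-dose screen at NCI. Cells in RPMI 1640 with 5% FBS and 2 mM L-glutamine, seeded at 5000–40,000 cells/well and grown 24 h at 37 °C, 5% CO2 before dosing, with time-zero plates TCA-fixed. Drug diluted from DMSO stock to 0.01, 0.1, 1, 10 and 100 µM final, 48 h. Cells fixed with cold TCA (10% final), stained with 0.4% SRB and read at 515 nm. Percent growth from Tz, control and test absorbances; GI50, TGI and LC50 from dose-response curves.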

[13] = tested on: HCT-116; assay: Growth inhibition of human HCT116 cells assessed as cell growth at 10^-5 M after 48 hrs by sulforhodamine B assay; conditions: HCT-116, 48 h, read-out: Activity; outline: as §2
[14] = tested on: DU-145; assay: Growth inhibition of human DU145 cells assessed as cell growth at 10^-6 M after 48 hrs by sulforhodamine B assay; conditions: DU-145, 48 h, read-out: Activity; outline: as §1
[15] = tested on: UO-31; assay: Growth inhibition of human UO31 cells assessed as cell growth at 10^-6 M after 48 hrs by sulforhodamine B assay; conditions: UO-31, 48 h, read-out: Activity
[16] = tested on: CAKI-1; assay: Growth inhibition of human CAKI-1 cells assessed as cell growth at 10^-6 M after 48 hrs by sulforhodamine B assay; conditions: CAKI-1, 48 h, read-out: Activity; outline: as §1
[17] = tested on: OVCAR-5; assay: Growth inhibition of human OVCAR5 cells assessed as cell growth at 10^-6 M after 48 hrs by sulforhodamine B assay; conditions: OVCAR-5, 48 h, read-out: Activity
[18] = tested on: RPMI-8226; assay: Growth inhibition of human RPMI8226 cells assessed as cell growth at 10^-6 M after 48 hrs by sulforhodamine B assay; conditions: RPMI-8226, 48 h, read-out: Activity
[19] = tested on: PC-3; assay: Growth inhibition of human PC3 cells assessed as cell growth at 10^-7 M after 48 hrs by sulforhodamine B assay; conditions: PC-3, 48 h, read-out: Activity
[20] = tested on: RXF 393; assay: Growth inhibition of human RXF393 cells assessed as cell growth at 10^-7 M after 48 hrs by sulforhodamine B assay; conditions: RXF 393, 48 h, read-out: Activity
[21] = tested on: HT-29; assay: Growth inhibition of human HT-29 cells assessed as cell growth at 10^-7 M after 48 hrs by sulforhodamine B assay; conditions: HT-29, 48 h, read-out: Activity; outline: as §2
[22] = tested on: HCT-15; assay: Growth inhibition of human HCT15 cells assessed as cell growth at 10^-7 M after 48 hrs by sulforhodamine B assay; conditions: HCT-15, 48 h, read-out: Activity; outline: as §2
[23] = tested on: T47D; assay: Growth inhibition of human T47D cells assessed as cell growth at 10^-8 M after 48 hrs by sulforhodamine B assay; conditions: read-out: Activity
[24] = tested on: Malme-3M; assay: Growth inhibition of human MALME-3M cells assessed as cell growth at 10^-8 M after 48 hrs by sulforhodamine B assay; conditions: read-out: Activity
[25] = tested on: SF-295; assay: Growth inhibition of human SF295 cells assessed as cell growth at 10^-8 M after 48 hrs by sulforhodamine B assay; conditions: SF-295, 48 h, read-out: Activity
[26] = tested on: NCI-H322M; assay: Growth inhibition of human NCI-H322M cells assessed as cell growth at 10^-8 M after 48 hrs by sulforhodamine B assay; conditions: read-out: Activity
[27] = Growth inhibition of human EKVX cells assessed as cell growth at 10^-8 M after 48 hrs by sulforhodamine B assay; conditions: read-out: Activity; outline: as §2
[28] = tested on: MCF7; assay: Growth inhibition of human MCF7 cells after 48 hrs by sulforhodamine B assay; conditions: MCF7, 48 h; for CC50: read-out: LC50 (the source's name)
Outline: (§3)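 Adherent cells in RPMI 1640 with 5% FBS and 2 mM L-glutamine were plated at 5000–40,000 cells/well and grown 24 h. Five concentrations (0.01–100 µM, DMSO stock) were added for 48 h at 37 °C. Cells were fixed with cold TCA (10% final) and stained with SRB, read at 515 nm. GI50 came from log concentration–growth curves against time-zero and control plates.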

[29] = tested on: SK-MEL-28; assay: Growth inhibition of human SK-MEL-28 cells after 48 hrs by sulforhodamine B assay; conditions: SK-MEL-28, 48 h; for CC50: read-out: LC50 (the source's name); outline: as §3
[30] = tested on: SF-539; assay: Growth inhibition of human SF539 cells after 48 hrs by sulforhodamine B assay; conditions: SF-539, 48 h; for CC50: read-out: LC50 (the source's name); outline: as §3
[31] = tested on: KM12; assay: Growth inhibition of human KM12 cells after 48 hrs by sulforhodamine B assay; conditions: KM12, 48 h; for CC50: read-out: LC50 (the source's name); outline: as §3
[32] = tested on: NCI-H460; assay: Growth inhibition of human NCI-H460 cells after 48 hrs by sulforhodamine B assay; conditions: NCI-H460, 48 h; for CC50: read-out: LC50 (the source's name); outline: as §3

Structure (SMILES): O=S(=O)(Nc1ccc(Cl)cc1)c1ccc2nc(-c3ccccc3)c(-c3ccccc3)nc2c1
- growth at 100 µM [1]: 76%
- growth at 100 µM [2]: 69%
- growth at 100 µM [3]: 62%
- growth at 100 µM [4]: 83%
- growth at 100 µM [5]: 77%
- growth at 10 µM [6]: -20%
- growth at 10 µM [7]: 6%
- growth at 10 µM [8]: 9%
- growth at 10 µM [9]: -41%
- growth at 10 µM [10]: -22%
- growth at 10 µM [11]: 12%
- growth at 10 µM [12]: 3%
- growth at 10 µM [13]: 1%
- growth at 1 µM [14]: 93%
- growth at 1 µM [15]: 90%
- growth at 1 µM [16]: 89%
- growth at 1 µM [17]: 90%
- growth at 1 µM [18]: 68%
- growth at 0.1 µM [19]: 92%
- growth at 0.1 µM [20]: 103%
- growth at 0.1 µM [21]: 100%
- growth at 0.1 µM [22]: 98%
- growth at 0.01 µM [23]: 95%
- growth at 0.01 µM [24]: 106%
- growth at 0.01 µM [25]: 92%
- growth at 0.01 µM [26]: 93%
- growth at 0.01 µM [27]: 97%
- CC50 [28]: > 100 µM
- TGI [29]: > 100 µM
- CC50 [29]: > 100 µM
- TGI [30]: > 100 µM
- CC50 [30]: > 100 µM
- TGI [31]: > 100 µM
- CC50 [31]: > 100 µM
- CC50 [32]: > 100 µM

Structure (SMILES): O=S(=O)(Nc1ccccn1)c1ccc2nc(-c3ccccc3)c(-c3ccccc3)nc2c1
- growth at 100 µM [1]: 62%
- growth at 100 µM [2]: 58%
- growth at 100 µM [3]: 64%
- growth at 100 µM [4]: 62%
- growth at 100 µM [5]: 40%
- growth at 10 µM [6]: -34%
- growth at 10 µM [7]: -5%
- growth at 10 µM [8]: 4%
- growth at 10 µM [9]: -44%
- growth at 10 µM [10]: -13%
- growth at 10 µM [11]: 3%
- growth at 10 µM [12]: 3%
- growth at 10 µM [13]: 1%
- growth at 1 µM [14]: 95%
- growth at 1 µM [15]: 85%
- growth at 1 µM [16]: 102%
- growth at 1 µM [17]: 104%
- growth at 1 µM [18]: 55%
- growth at 0.1 µM [19]: 93%
- growth at 0.1 µM [20]: 109%
- growth at 0.1 µM [21]: 97%
- growth at 0.1 µM [22]: 98%
- growth at 0.01 µM [23]: 95%
- growth at 0.01 µM [24]: 97%
- growth at 0.01 µM [25]: 86%
- growth at 0.01 µM [26]: 96%
- growth at 0.01 µM [27]: 100%
- GI50 [28]: 2.18 µM
- CC50 [28]: > 100 µM
- TGI [29]: > 100 µM
- CC50 [29]: > 100 µM
- TGI [30]: > 100 µM
- CC50 [30]: > 100 µM
- TGI [31]: > 100 µM
- CC50 [31]: > 100 µM
- TGI [32]: > 100 µM
- CC50 [32]: > 100 µM

Source: ChEMBL document CHEMBL2407075, “Sulphonamido-quinoxalines: search for anticancer agent” (Eur J Med Chem, 2013)
